Source: PubChem
BB579 growth dn – reduces growth of yeast BB579 in restrictive medium. S. cerevisiae BB579 growth, OD615, 48 h. inhibition, % at 10 µM. 140,000 tested, 0.51% active;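 active means inhibition above a set limit, 3 SD over the mean compound inhibition, cut at about 44% in these data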
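Test system: Saccharomyces cerevisiae DeaD strain BB579, replicative lifespan model yeast | Buffer or medium: Restrictive CSMM-D medium | Doses: One dose, 10 µM compound with 0.25% DMSO | Incubation: 48 h exposure, 30 °C | Detection: Culture absorbance at 615 nm | Control set: Amphotericin B at 10 µg/mL as positive control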
Yeast life ext – yeast lifespan extension; 130,000 tested, 0.68% active; S. cerevisiae growth with nicotinamide, OD615; deaD strain in restrictive glucose medium; inhibition of the nicotinamide effect, % at 10 µM;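 active means inhibition above a set limit, placed 3 SD over the median of all compounds, cut at about 26% in these data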;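 further: 0% = nicotinamide-treated wells and 100% = cells grown without nicotinamide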
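Test system: DeaD-strain S. cerevisiae / Buffer or medium: restrictive glucose medium / Also added: nicotinamide 1.5 mM / Doses: one concentration, 10 µM, DMSO 0.25% / Schedule: 48 h at 30 °C / Signal: OD615 measurement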
PostGolgi yeast – growth inhibition of a yeast mutant, post-Golgi transport screen; AID 739; inhibition, % at 10 µM; 98,000 tested, 0.9% active; post-Golgi transport phenotypic cell assay;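 further: yeast cells grown in 1536-well plates; yeast grown about 18 h at 30C before absorbance read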
PostGolgi ctrl – yeast control strain growth, post-Golgi counter-screen; efflux-deficient yeast background strain, growth absorbance A615, 16 h; inhibition, % at 10 µM; 98,000 tested, 5% active; AID 738
* = called active by the depositor; . = no result shown. Shown is part of a subset that was picked to be rich in hits. Unless noted, no stated cut-off is given here; in the data, active means inhibition above about 30%; inactive means the rest.

SMILES	BB579 growth dn	Yeast life ext	PostGolgi yeast	PostGolgi ctrl
COc1ccc(CC(=O)Nc2ccc(-c3cn4ccc(C)cc4n3)cc2)cc1	0	-8	0	23
COc1ccccc1-n1c(SCC(=O)Nc2cccc(C)c2)nc2c(c1=O)SCC2	5	-10	3	-4
CCCCNCc1cccn1-c1ccccc1	-22	.	.	.
O=C(CCSc1ccccc1)Nc1nc2c(s1)CCCC2	-52	-6	4	19
Cn1c(C(=O)N2CCN(c3ncccn3)CC2)cc2c(=O)n(C)c3ccccc3c21	18	0	4	-1
CCOc1cc(S(=O)(=O)Nc2ccc(Cl)cn2)ccc1Cl	-20	.	.	.
CC(C)(C)c1nc(SCC(=O)Nc2nc3c(s2)CCCC3)c2ccccc2n1	-81	8	-8	34*
CS(=O)(=O)c1ccccc1-c1nc(-c2ccc(C(F)(F)F)cc2)no1	15	-10	-12	31*
COc1ccc(S(=O)(=O)NCCSc2ccc(C)cc2)cc1OC	-70	-1	-6	0
COCCn1c(SCC(=O)N2CCc3ccccc3C2)nc2ccccc2c1=O	-14	-1	.	.
O=S(=O)(c1ccc(Oc2ccc(Br)cc2)cc1)N1CCOCC1	-5	-7	16	63*
CCC(=O)Nc1cc(C(=O)OC(C(=O)c2ccc(C)c(C)c2)c2ccccc2)ccc1C (configuration not stated)	-42	-3	-1	9
O=C(Nc1ccccc1C(=O)OCC(=O)c1c[nH]c2ccccc12)c1ccco1	-38	-4	.	.
CCOc1ccc2nc(NC(=O)CN3CCC(n4nnc5cc(F)ccc54)CC3)sc2c1	-59	-20	10	34*
O=C(NC1CCCCC1)C(c1cccs1)N(C(=O)Cc1c[nH]c2ccccc12)c1ccc(F)cc1 (configuration not stated)	-18	-2	-6	48*
O=C(CC1NC(=O)NC1=O)Nc1ccc(Cl)cc1 (configuration not stated)	-6	-1	-9	10
COc1ccccc1NC(=O)CSc1nc(O)cc(=O)n1-c1ccccc1OC	-46	-1	-3	35*
Cc1oc2cc(O)ccc2c(=O)c1N1C(=O)c2ccccc2C1=O	-37	-2	2	0
CCOc1ccc(N2C(=O)CC(Sc3nc(-c4cccs4)cc(C(F)(F)F)c3C#N)C2=O)cc1 (configuration not stated)	-99	7	1	7
COc1ccc(N2C(=O)[C@@H]3Cc4ccccc4CN3C2=O)cc1	-1	-6	0	13
COC(=O)CSc1nc2ccc(NC(=O)CSc3nnnn3Cc3ccccc3)cc2s1	-39	4	10	36*
O=C(Nc1ccc2c(c1)OCO2)C1CCCCN1S(=O)(=O)c1ccccc1 (configuration not stated)	-47	4	-2	6
CCOC(=O)c1c(N)sc(C(O)(C(F)(F)F)C(F)(F)F)c1-c1ccccc1	1	-3	3	32*
Cc1cc(C)c(C)c(OCC(=O)NCc2nc(-c3ccccc3)no2)c1	-52	-4	1	41*
Cc1ccc2c(c1)c1c(n2CC(O)Cn2nc(C)c(Br)c2C)CCCC1 (configuration not stated)	-26	-11	0	20
SMILES	BB579 growth dn	Yeast life ext	PostGolgi yeast	PostGolgi ctrl
CCCCCCCCCOC(=O)C[n+]1csc(CCO)c1C	-57	-22	14	64*
O=C(CCn1c(=O)sc2ccccc21)Nc1nc2ccccc2s1	25	-12	-4	60*
COc1ccc(Cl)cc1-c1nc(SCC(=O)NCCN2C(=O)CSC2=O)n[nH]1	-55	0	.	.
Cc1cc(C)n(-c2nncn2NC(=O)c2ccc(Cl)cc2O)n1	-7	-12	-8	6
CCn1c(SCc2ccc(Cl)c(Cl)c2)nnc1C(C)NC(=O)c1ccc(OC)cc1 (configuration not stated)	-38	-1	.	.
COc1cccc(/C=C2\C(=O)N(c3cccc(C)c3)C(=O)c3ccccc32)c1	-10	48*	.	.
COc1ccc(S(=O)(=O)N2CCCC(C(=O)N3CCCCCC3)C2)cc1 (configuration not stated)	-77	-5	-3	66*
Cc1ccc(SCc2cc(=O)[nH]c(/N=C(\N)Nc3ccc(C)c(C)c3)n2)cc1	-33	-7	0	-1
CCN(Cc1ccccc1)Cc1cccc([N+](=O)[O-])c1	-31	-2	2	0
COc1ccc(-c2cc(=O)oc3cc(OCC(=O)c4cccc([N+](=O)[O-])c4)ccc23)cc1	-22	5	.	.
Cc1ccc(C(=O)CC2(O)C(=O)N(CCc3ccccc3)c3ccc(Br)cc32)o1 (configuration not stated)	-10	-21	31*	19
CCNc1c(N)c(=O)oc2ccccc12	16	-4	3	-2
c1ccc(CNc2nc(CN3CCOCC3)nc3scc(-c4ccccc4)c23)cc1	-58	13	.	.
CCOC(=O)C1CCCN(c2c(NCCCN(CC)c3ccccc3)c(=O)c2=O)C1 (configuration not stated)	-25	-14	2	35*
O=c1nc(-c2ccccc2)c2ccccc2[nH]1	-24	-8	0	59*
C/C(=N\OCC(=O)Nn1c(=O)[nH]c2ccccc2c1=O)c1ccccc1	-15	0	.	.
CCOC(=O)c1c(C)n(C)c2ccc(OC(=O)c3ccoc3)cc12	-41	-24	7	32*
Cc1ccc(OCc2nnc(SCc3nc4ccccc4[nH]3)n2Cc2ccco2)cc1	-27	-9	-4	32*
COc1ccc(S(=O)(=O)CCC(=O)O)cc1	-25	1	1	34*
Cc1ccc(-c2nnc(SCC#CCOC(=O)c3cccs3)o2)cc1	-17	-3	-11	36*
O=C(N1CCOCC1)N(CCN1CCOCC1)Cc1cccc2ccccc12	3	-11	-6	0
O=C(NCCN1CCN(c2ccccc2)CC1)c1cccn2c(=O)c3cc(Cl)ccc3nc12	-56	-10	7	68*
CC(=O)N1CCN(CCN=CC2=C(O)CC(c3cccs3)CC2=O)CC1 (configuration not stated)	-15	36*	2	4
O=C(CCNc1cccc(Cl)c1)c1ccco1	-2	-7	6	0
COc1c(OC(C)=O)ccc(/C=C/c2ccc3ccccc3n2)c1[N+](=O)[O-]	-45	-20	-2	73*
c1ccc(-n2nnnc2Oc2ccc(-c3nnco3)cc2)cc1	-14	-14	0	42*
CCCCCCCCNc1ncnc2ccccc12	23	-7	44*	9
COc1ccc(CCn2c(C)nc3c(c(=O)c4ccccc4n3C)c2=O)cc1	-35	21	.	.
CC(C)CC(c1nnnn1CCc1ccccc1)N1CCN(C(=O)c2ccco2)CC1 (configuration not stated)	-31	-1	2	30*
Cc1ccc(-c2nc3cccnc3o2)cc1NC(=O)COc1ccc(Cl)cc1C	-6	-7	-2	-5
